# High-throughput results from PubChem.
# Hits are enriched below; roughly 2.9% of the tested compounds scored in any of these assays.
# Kir21 inh: Kir2.1 (mouse) channel inhibition; HEK293-Kir2.1, FluxOR thallium flux fluorescence; stronger effect = lower value; B-score at 10 µM; 310,000 tested, 0.85% active; AID 1672;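 active means fluorescence ratio B-score at or below minus 3 SD of library scores, with starting-brightness B-score within 2 SD, cut at about -4.2 in these data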;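 further: channel flux triggered by added potassium and thallium sulfate stimulus; B-score of peak minus minimum fluorescence over baseline after thallium stimulus; more negative B-score means stronger Kir2.1 block with less thallium influx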
# TRPC6 inhibitor: blocks the mouse TRPC6 cation channel. Q61143. HEK293-TRPC6, membrane potential dye, ACh-evoked depolarization; stronger effect = lower value. B-score at 10 µM. 310,000 tested, 1.1% active. AID 2553;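 active means B-score under library mean minus 3 SD, initial fluorescence not abnormally high, positive integrated signal ratio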;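 further: B-score derived from integrated fluorescence ratio over the kinetic read; more negative B-score means stronger inhibition of depolarization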
# TRPC4 act: activators of mouse TRPC4 channel; HEK293 TRPC4beta/mu-opioid, Fluo4 calcium fluorescence; stronger effect = higher value; B-score at 10 µM; 310,000 tested, 0.49% active; AID 2237;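 active means B-score above 5 SD of library B-scores, and initial fluorescence ratio not above library mean plus 5 SD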;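 further: positive B-score marks a calcium rise read as TRPC4 activation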
#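 System: HEK293 cells stably co-expressing mouse TRPC4beta and mu-opioid receptor; Schedule: Fluo4 dye loading 45 min at room temperature, 110 s recording; Detection: Fluo4 fluorescence, kinetic; Evaluation: B-scored integrated calcium fluorescence ratio; Controls: buffer (low) and maximal DAMGO (high).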
# TRPC4 potent: TRPC4 (mouse) allosteric potentiation. Q9QUQ5. HEK293 TRPC4beta/mu-opioid, DAMGO EC20, Fluo-4 Ca2+ flux; stronger effect = higher value. B-score at 10 µM. 310,000 tested, 0.42% active. AID 2227;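 active means B-score of calcium response area above 5 SD of library B-scores, with initial fluorescence ratio within 5 SD of library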;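 further: B-score of integrated fluorescence ratio over time as area under calcium response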
# TRPC6 activator: activates the mouse TRPC6 cation channel | Q61143 | 310,000 tested, 0.13% active | HEK293-TRPC6 membrane potential dye fluorescence; stronger effect = higher value | AID 2550 | B-score at 10 µM;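 active means B-score of the integrated fluorescence ratio above library mean plus 3 SD, and starting fluorescence ratio within library mean plus 5 SD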;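 further: higher score means more depolarization so channel activation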
# TRPC4 inh: blocks the mouse TRPC4 cation channel. Q9QUQ5. 300,000 tested, 0.39% active. HEK293 TRPC4beta/mu-opioid, DAMGO-evoked Fluo4 calcium flux; stronger effect = lower value. B-score at 10 µM;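 active means B-score over 3 SD under the library average, no early fluorescence shift, positive overall ratio signal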
#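 material = TRPC4beta/mu-opioid receptor HEK293 cell line | probe or stimulus = sequential submaximal and maximal DAMGO stimulation | compound dosing = one concentration per compound | measured by = Fluo4 Ca2+ flux fluorescence | evaluation = integrated fluorescence ratio relative to baseline, converted to per-well B score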
# * hit, by the source's call; i = inactive; . = no result shown.
SMILES,Kir21 inh,TRPC6 inhibitor,TRPC4 act,TRPC4 potent,TRPC6 activator,TRPC4 inh
CCc1ccccc1N(CC)C(=O)CCc1nc(-c2ccc(C)cc2)no1,0.08,i,i,i,i,i
O=C(O)C1CCC(=O)N1C1c2ccccc2Oc2ccccc21 (configuration not stated),-0.08,i,i,i,i,i
O=C(CSc1ccc2nnc(-c3cccnc3)n2n1)c1ccccc1,0.89,i,i,i,i,i
O=C(C[n+]1cccc(CNC(=O)c2ccc(OC(F)F)cc2)c1)Nc1ccc(SC(F)F)cc1,-0.55,i,i,i,i,-7*
CCCN(CCC)CCCNC(=S)Nc1ccc2nc3n(c(=O)c2c1)CCCCC3,-2.1,i,i,14*,i,i
CCOC(=O)/C(C(=Nc1ccccc1)Nc1ccccc1)=C(\C)O,-0.68,i,i,i,i,i
Cc1ccc(C(O)(CNCc2ccccc2)c2ccccc2)cc1 (configuration not stated),-11*,i,i,i,i,i
CN(C)S(=O)(=O)c1ccc(C(=O)Nc2nnc(-c3cccs3)o2)cc1,0,i,i,i,i,i
Cc1nc2ccccc2n1CCOc1ccc(F)cc1,0.9,i,i,i,i,-6*
COc1ccc(CN2CCCC(CNC(=O)c3ccc(F)cc3)C2)c(C)c1C (configuration not stated),-1.7,i,i,i,i,i
Cc1ccc(NC2(C#N)C(=O)Nc3ccccc32)cc1C (configuration not stated),2.5,i,i,i,i,i
CN(C)S(=O)(=O)c1ccc(C(=O)OCc2ccc([N+](=O)[O-])cc2)cc1,1.2,i,i,i,i,i
Cc1cc(C)c(CN2CCN(Cc3ccc(C)o3)C(CCO)C2)c(-n2cccn2)c1 (configuration not stated),0.76,i,77*,i,i,i
N#C/C(=C\c1cccc([N+](=O)[O-])c1)C(=O)NCC1CCCO1 (configuration not stated),-0.89,i,i,12*,i,i
Cc1oc(-c2cccc(Cl)c2)nc1CN1CCC(C(=O)NCc2ccco2)CC1,0.09,i,i,i,i,i
COCCNC(=O)/C(C#N)=C/c1c(N2CC(C)OC(C)C2)nc2ccccn2c1=O (configuration not stated),0.33,i,i,i,i,i
Cc1ccc(OCc2cc(C(=O)N(C)CCc3ccccn3)no2)cn1,0.02,i,81*,i,i,i
CN(C)C(CNC(=O)c1cnc(Cl)c(Cl)c1)c1ccccc1 (configuration not stated),-0.84,i,223*,i,i,i
N#Cc1cc2sc3nc4ccccc4n3c2cc1C#N,-0.31,i,i,i,i,i
CC(C)(C)n1ncc2c(=O)n(CC(=O)NCCc3ccccc3)cnc21,0.96,i,i,i,i,.
COc1ccc(CNS(=O)(=O)NCc2ccccc2)cc1,-0.04,i,i,i,i,i
O=C(Nc1ccon1)c1csc2ccccc12,0.97,i,i,i,i,-7*
NC(=O)COC(=O)Cc1coc2cc3c(cc12)CCC3,2.1,i,i,i,i,i
Cc1ccc(CNc2ncc(-c3ccc4c(c3)OCO4)n2C)cc1,-10*,i,i,i,i,i
COc1nc(N=C(N)N)nc2ccc(C)cc12,-0.06,i,i,i,i,-5*
O=C(N/N=C/c1ccccn1)c1[nH]c2ccc([N+](=O)[O-])cc2c1-c1ccccc1,-2.5,i,i,i,i,-6*
